The target in experiment [1] is Mu-type opioid receptor (Cavia porcellus) (UniProt P97266). Put plainly: Irreversible binding affinity at mu-receptor was evaluated as % of control specific binding remaining unwashed at concentration of 50 (nM) using [3H]DAMGO radioligand. The gist of the method:
(§1)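 Guinea pig brain homogenate (less cerebellum) in 0.05 M Trizma pH 7.4, diluted 1:60. It was incubated with ligand 60 min at 25 °C, then diluted in ice-cold buffer and centrifuged 10000g. Washed samples were resuspended in buffer, incubated 15 min at 37 °C and recentrifuged. Binding used 1.0 nM [3H]DAMGO for 60 min at 25 °C, with filtration and counting. Nonspecific binding was set with 10 µM naloxone. Triplicates; % specific binding was taken relative to recovery controls.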

The target is the same in experiment [2]. Kind of experiment: Irreversible binding affinity at mu-receptor was evaluated as % of control specific binding remaining washed at concentration of 30 (nM) using [3H]DAMGO radioligand. The gist of the method:
as §1

For another experiment, the target named is Mu-type opioid receptor (Cavia porcellus, UniProt P97266). Kind of experiment: Inhibitory concentration was determined against Opioid receptor mu 1 using [3H]- DAMGO radioligand. In a few lines:
(§2)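 Guinea pig brain (minus cerebellum) homogenate in 0.05 M Tris pH 7.4, diluted 1:60 (0.8-1.5 mg protein/ml). Ligand tested in duplicate at nine concentrations; 60 min at 25 °C. Nonspecific binding defined with naloxone. Filtration, ice-cold buffer rinse, scintillation counting.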

In experiment [3] the target is Kappa-type opioid receptor (Cavia porcellus) (UniProt P41144). Kind of experiment: Irreversible binding affinity at Opioid receptor kappa 1 was evaluated as % of control specific binding remaining protected at concentration of 40 (nM) using [3H]U-69593 radioligand. In a few lines: (§3)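 Diluted guinea pig brain homogenate is exposed to ligand for 60 min at 25 °C; protected samples are first preincubated 15 min at 37 °C with 1 naloxone. Washed samples are diluted in ice-cold Tris pH 7.4, spun at 10000g for 15 min at 4 °C, then resuspended and incubated 15 min at 37 °C, twice. Read-out is standard radioligand binding, expressed as % of recovery-sample specific binding. Test ligands run in triplicate; reference averaged over three assays.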

Experiment [4] addresses Mu-type opioid receptor (Cavia porcellus) (UniProt P97266). Put plainly: Irreversible binding affinity at mu-receptor was evaluated as % of control specific binding remaining protected at concentration of 50 (nM) using [3H]DAMGO radioligand. In a few lines:
as §3

In experiment [5] the target is Kappa-type opioid receptor (Cavia porcellus) (UniProt P41144). Put plainly: Irreversible binding affinity at Opioid receptor kappa 1 was evaluated as % of control specific binding remaining unwashed at concentration of 20 (nM) using [3H]U-69593 radioligand. The gist of the method: as §3
Experiment [6] has as its target Kappa-type opioid receptor (Cavia porcellus, UniProt P41144). Put plainly: Inhibitory concentration against Opioid receptor kappa 1 using [3H]- U-69,593 radioligand. In a few lines: as §2
Experiment [7] concerns the target Kappa-type opioid receptor (Cavia porcellus) (UniProt P41144). Put plainly: Irreversible binding affinity at Opioid receptor kappa 1 was evaluated as % of control specific binding remaining washed at concentration of 40 (nM) using [3H]U-69593 radioligand. In a few lines: as §3
For experiment [8] the target is unchanged. Put plainly: Irreversible binding affinity at Opioid receptor kappa 1 was evaluated as % of control specific binding remaining washed at concentration of 20 (nM) using [3H]U-69593 radioligand. The gist of the method: as §3
Experiment [9] has as its target Mu-type opioid receptor (Cavia porcellus) (UniProt P97266). Put plainly: Irreversible binding affinity at mu-receptor was evaluated as % of control specific binding remaining protected at concentration of 30 (nM) using [3H]DAMGO radioligand. In a few lines: as §3
Experiment [10] has as its target Kappa-type opioid receptor (Cavia porcellus) (UniProt P41144). Kind of experiment: Irreversible binding affinity at Opioid receptor kappa 1 was evaluated as % of control specific binding remaining unwashed at concentration of 40 (nM) using [3H]U-69593 radioligand. In a few lines: as §3
Experiment [11] has as its target Mu-type opioid receptor (Cavia porcellus) (UniProt P97266). Kind of experiment: Irreversible binding affinity at mu-receptor was evaluated as % of control specific binding remaining washed at concentration of 50 (nM) using [3H]DAMGO radioligand. The gist of the method: as §1
Experiment [12] has as its target Opioid receptors; mu/kappa/delta. Put plainly: Inhibitory concentration was determined against Opioid receptors using [3H]- bremazocine radioligand. It is filed as protein assay, Cavia porcellus. The gist of the method: as §2
For experiment [13], the target named is Kappa-type opioid receptor (Cavia porcellus) (UniProt P41144). Kind of experiment: Irreversible binding affinity at Opioid receptor kappa 1 was evaluated as % of control specific binding remaining protected at concentration of 20 (nM) using [3H]U-69593 radioligand. The gist of the method:
as §3

Experiment [14] concerns the target Mu-type opioid receptor (Cavia porcellus) (UniProt P97266). Put plainly: Irreversible binding affinity at mu-receptor was evaluated as % of control specific binding remaining unwashed at concentration of 30 (nM) using [3H]DAMGO radioligand. The gist of the method:
as §1

Experiment [15] concerns the target Kappa-type opioid receptor (Cavia porcellus) (UniProt P41144). Kind of experiment: Irreversible binding affinity at Opioid receptor kappa 1 was evaluated as % of control specific binding remaining washed at concentration of 30 (nM) using [3H]U-69593 radioligand. The gist of the method: as §3
Experiment [16] has the same target. Kind of experiment: Irreversible binding affinity at Opioid receptor kappa 1 was evaluated as % of control specific binding remaining protected at concentration of 30 (nM) using [3H]U-69593 radioligand. In a few lines: as §3
For experiment [17] the target is unchanged. Kind of experiment: Irreversible binding affinity at Opioid receptor kappa 1 was evaluated as % of control specific binding remaining unwashed at concentration of 30 (nM) using [3H]U-69593 radioligand. In a few lines:
as §3

The target in experiment [18] is Mu-type opioid receptor (Cavia porcellus) (UniProt P97266). Put plainly: Irreversible binding affinity at mu-receptor was evaluated as % of control specific binding remaining washed at concentration of 35 (nM) using [3H]-DAMGO radioligand. In a few lines: as §1
Experiment [19] shares this target. Put plainly: Irreversible binding affinity at mu-receptor was evaluated as % of control specific binding remaining unwashed at concentration of 35 (nM) using [3H]DAMGO radioligand. The gist of the method:
as §1

The target is the same in experiment [20]. Kind of experiment: Irreversible binding affinity at mu-receptor was evaluated as % of control specific binding remaining protected at concentration of 35 (nM) using [3H]DAMGO radioligand. In a few lines:
as §3

In experiment [21] the target is Kappa-type opioid receptor (Cavia porcellus) (UniProt P41144). Kind of experiment: Irreversible binding affinity at Opioid receptor kappa 1 was evaluated as % of control specific binding remaining protected at concentration of 90 (nM) using [3H]U-69593 radioligand. In a few lines:
as §3

The target is the same in experiment [22]. Put plainly: Irreversible binding affinity at Opioid receptor kappa 1 was evaluated as % of control specific binding remaining washed at concentration of 90 (nM) using [3H]-U-69,593 radioligand. The gist of the method:
as §3

Experiment [23] shares this target. Put plainly: Irreversible binding affinity at Opioid receptor kappa 1 was evaluated as % of control specific binding remaining unwashed at concentration of 90 (nM) using [3H]U-69593 radioligand. In a few lines:
as §3

For experiment [24], the target named is Mu-type opioid receptor (Cavia porcellus) (UniProt P97266). Put plainly: Irreversible binding affinity at mu-receptor was evaluated as % of control specific binding remaining washed at concentration of 10 (nM) using [3H]DAMGO radioligand Values from 3 separate assays (+/-10%).
Experiment [25] shares this target. Kind of experiment: Irreversible binding affinity at mu-receptor was evaluated as % of control specific binding remaining protected at concentration of 10 (nM) using [3H]DAMGO radioligand Values from 3 separate assays (+/-10%). The gist of the method: as §3
Experiment [26] is described as follows: Inhibitory concentration was determined against delta-opioid receptor using [3H]- DPDPE radioligand.
For experiment [27], the target named is Mu-type opioid receptor (Cavia porcellus) (UniProt P97266). Put plainly: Irreversible binding affinity at mu-receptor was evaluated as % of control specific binding remaining unwashed at concentration of 10 (nM) using [3H]-DAMGO radioligand Values from 3 separate assays (+/-10%). The gist of the method:
as §3

Mu-type opioid receptor (Cavia porcellus), sequence (P97266 whole entry): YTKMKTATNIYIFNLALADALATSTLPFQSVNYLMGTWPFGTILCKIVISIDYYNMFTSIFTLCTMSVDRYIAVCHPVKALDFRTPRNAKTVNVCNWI
Mu-type opioid receptor, sequence (P97266 whole entry): as above
Kappa-type opioid receptor, sequence (P41144 whole entry): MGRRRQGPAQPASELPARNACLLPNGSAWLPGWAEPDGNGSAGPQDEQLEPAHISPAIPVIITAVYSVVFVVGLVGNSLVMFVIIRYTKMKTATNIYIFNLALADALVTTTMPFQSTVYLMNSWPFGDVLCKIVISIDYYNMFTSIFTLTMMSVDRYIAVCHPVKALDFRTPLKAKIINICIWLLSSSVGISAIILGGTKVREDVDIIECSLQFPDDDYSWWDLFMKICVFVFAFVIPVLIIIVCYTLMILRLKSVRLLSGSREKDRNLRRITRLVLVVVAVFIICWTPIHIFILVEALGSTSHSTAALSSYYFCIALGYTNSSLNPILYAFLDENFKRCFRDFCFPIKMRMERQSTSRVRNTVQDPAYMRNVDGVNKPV
Kappa-type opioid receptor (Cavia porcellus), sequence (P41144 whole entry): as above

The term IC50 denotes the concentration that gives 50% inhibition. Lower therefore signals greater potency in that assay. As for `Oc1ccc2c3c1O[C@H]1[C@H](OCc4ccc(CN=C=S)cc4)CC[C@@]4(O)C(C2)N(CC2CC2)CCC314` (some centres not stated), the Control in experiment [1] is 22%; in experiment [2], 56%; in experiment [3] it was 64%; in [4], 60%; in experiment [5], 61%; in experiment [7], 58%. In addition, the Control amounted to 68% in experiment [8]; 67% in experiment [9]; 32% in [10]; 58% in experiment [11]; 95% in [13]; 59% in experiment [14]. Moreover, the concentration for half-maximal inhibition (IC50) is 11 nM on Mu-type opioid receptor, 7.4 nM in [6] and 21 nM in experiment [12].

For `Oc1ccc2c3c1O[C@H]1[C@H](OCc4cccc(CN=C=S)c4)CC[C@@]4(O)C(C2)N(CC2CC2)CCC314` (some centres not stated), the Control is 58% in [15]; 73% in experiment [16]; 22% in experiment [17]; 56% in [5]; 68% in [8]; 94% in experiment [13]. The figures for the IC50 (on Mu-type opioid receptor; in [6]; in experiment [12]) were 19 nM, 6 nM and 24 nM, respectively.

For the compound `Oc1ccc2c3c1O[C@H]1[C@H](OCc4ccc(N=C=S)cc4)CC[C@@]4(O)C(C2)N(CC2CC2)CCC314` (some centres not stated), the Control in experiment [18] turned out to be 46%; in experiment [19], 14%; in [20] it was 48%; in experiment [21], 27%; in [22] it was 28%; in experiment [23] it was 14%. The IC50 came out at 9.6 nM on Mu-type opioid receptor, 21 nM in [6] and 22 nM in [12].

Take `Oc1ccc2c3c1OC1[C@H](OCc4ccccc4)CCC4(O)C(C2)N(CC2CC2)CCC314` (some centres not stated): the values for the Control in [24], in [25] and in experiment [27] were 100%, 104% and 14%, respectively. For the same compound, the IC50 in experiment [26] came out at 2.9 nM.

The values are drawn from ChEMBL document CHEMBL1128234, “Isothiocyanate-substituted benzyl ether opioid receptor ligands derived from 6 beta-naltrexol” (J Med Chem, 1995).
